Among all 310,000 compounds or so, about 2,800 (0.9%) were called active.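 How the source made its calls: active means B-score of the integrated calcium signal more than 4 SD below the library mean, with starting fluorescence not abnormally high; inactive means the rest.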 What follows is part of a selection rich in actives, with near analogues and random picks from the rest.
Assay: RGS4 potentiators or activators, primary screen, cell-based, HEK293 M3R inducible RGS4, calcium flux (AID 463111);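 on B-score: negative B-score means reduced calcium response which marks RGS4 activation or potentiation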
Conditions: HEK293 M3R/inducible RGS4, carbachol calcium flux Fluo4, at 10 µM; stronger effect = lower value
Method in brief: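 Assay system: Inducible-RGS4 HEK293 cells carrying M3 receptor | Schedule: Compound preincubation 20 min at room temperature before agonist | Signal: Kinetic calcium fluorescence imaging with Fluo4-AM dye, 2 µM | Read-out basis: B score from integrated fluorescence ratio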

Row | SMILES | B-score
1 | CCOc1ccc(C2SCC(=O)Nc3c2c(C)nn3C2CCOC(C)(C)C2)cc1 (stereo not given) | inactive
2 | OC(Cn1c2ccccc2c2ccccc21)C[n+]1ccccc1 (stereo not given) | inactive
3 | O=C(O)CCn1cc(C=C2C(=O)NC(=S)NC2=O)c(-c2cccc(Br)c2)n1 | inactive
4 | C=CC12CN(C)[C@@H]3C4CO[C@H](C[C@H]41)[C@]1(C(=O)Nc4ccccc41)[C@@H]32 (stereo not given in full) | -8.82 (active)
5 | CCCCCn1c(=O)c(C(=O)NCc2ccccc2)c(O)c2ccccc21 | inactive
6 | CC(C)Oc1cccc(C(=O)C2CCCN(C3CCOCC3)C2)c1 (stereo not given) | -7.9 (active)
7 | CCOC(=O)C1(Cc2ccc(Cl)cc2)CCN(C(C)CCn2cccn2)CC1 (stereo not given) | inactive
8 | CC(c1ccccc1)(c1ccccc1)c1ccncc1 | inactive
9 | Cc1cccc(-n2c(O)c(/C=N/N3CCOCC3)c(=O)[nH]c2=S)c1 | inactive
10 | CCCCn1c(=O)c(C(=O)Nc2ccccc2Cl)c(O)c2ccccc21 | inactive
11 | Cc1ccsc1C(=O)C1CCCN(Cc2ccc(O)cc2)C1 (stereo not given) | inactive
12 | COc1ccc(-c2nn(CCC#N)cc2C(=O)O)cc1 | inactive
13 | Cc1cccc(OP(=O)(Oc2cccc(C)c2)OC(c2ccccc2)C(F)(F)F)c1 (stereo not given) | -7.67 (active)
14 | Cc1ccc(CN2CCCC(C(=O)c3ccc4c(c3)OCO4)C2)cc1C (stereo not given) | -7.27 (active)
15 | O=C(Nc1cccc(OC(=O)N2CCCCC2)c1)N1CCOCC1 | inactive
16 | CCC(C)n1c(O)c(/C=N/Nc2nc3c(c(=O)n(C)c(=O)n3C)n2C)c(=O)[nH]c1=S (stereo not given) | inactive
17 | CCNc1nc2[nH]c(=O)c3c(c2s1)OC(N)=C(C#N)C3c1cccs1 (stereo not given) | inactive
18 | COc1cccc(CN2CCCC(C(=O)c3ccccc3SC)C2)c1O (stereo not given) | inactive
19 | COc1cc(-n2c(=S)[nH]c3ccc(C)cc3c2=O)c(Cl)cc1Cl | inactive
20 | O=C1CC(=O)N(Cc2ccccc2)C(=O)N1CCCCCCN1C(=O)CC(=O)N(Cc2ccccc2)C1=O | inactive
21 | CCN(CC)P(=O)(Oc1cccc(C)c1)N(CC)CC | inactive
22 | COc1ccc(C(=O)C2CCCN(Cc3ccc(C)s3)C2)cc1OC (stereo not given) | inactive
23 | CN1CCN(/N=C/c2c[nH]c3ccccc23)CC1 | inactive
24 | O=C(Cc1ccc(Cl)cc1)NCCN1CCN(C(=O)Cc2ccc(Cl)cc2)CC1 | inactive
25 | CCCCCn1c(=O)c(C(=O)Nc2c(C)n(C)n(-c3ccccc3)c2=O)c(O)c2ccccc21 | -7.47 (active)
